Measured values as given in ChEMBL document CHEMBL3758075, “Synthesis and pharmacological evaluation of nucleoside prodrugs designed to target siderophore biosynthesis in Mycobacterium tuberculosis” (Bioorg Med Chem, 2016).

Experiments:
[1] = Permeability from apical to basolateral side in human Caco2 cells assessed as prodrug remaining in apical side for 2 hrs by HPLC method; type: ADME, cell-based; conditions: caco-2, 2 h
Method in brief: (§1)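 Bidirectional Caco-2 transwell run (21-day monolayers, TER >300 Ωcm2, apical pH 6.0 / basolateral pH 7.4 buffers, 100 µM donor). Intact prodrug left in the apical and basolateral compartments at 2 h quantified by reversed-phase HPLC, with hydrolysis to parent tracked.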

[2] = Apparent permeability from basolateral to apical side in human Caco2 cells at 100 uM incubated for 2 hrs by HPLC method; type: ADME, cell-based; conditions: Caco-2
Method in brief: (§2)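 Caco-2 cells (passage 50–70) grown 21 days on 0.4 µm transwell inserts; wells with TER >300 Ωcm2 used. Apical CAB pH 6.0, basolateral CAB pH 7.4, preincubated 60 min at 65 rpm. Test compound 100 µM in donor with lucifer yellow for tight-junction integrity. Acceptor levels of prodrug plus hydrolyzed parent measured by HPLC over time with cumulative sampling. Papp = flux/(area × C0); efflux ratio = BL-AP/AP-BL.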

[3] = Aqueous stability in pH 7.4 HEPES buffer assessed as prodrug remaining at 100 uM after 2 hrs by HPLC method; type: physicochemical; conditions: pH 7.4, 2 h
Method in brief: (§3)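 Compound 100 µM (2% DMSO final) incubated in triplicate at 37 °C in simulated gastric fluid pH 1.2 or 100 mM HEPES pH 7.4. Samples taken at 0 and 120 min, placed on ice and analysed by RP-HPLC for prodrug and released parent; percentage of prodrug remaining at 120 min calculated.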

[4] = Retention time of compound by RP-HPLC method; type: physicochemical
Method in brief: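 Reversed-phase C18 column (5 µm, 4.6 × 250 mm). Mobile phase 20 mM triethylammonium bicarbonate pH 7.5 / acetonitrile. Gradient 5–70% acetonitrile over 10 min, then 90% to 16 min, then 3 min re-equilibration at 5%.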

[5] = Apparent permeability from apical to basolateral side in human Caco2 cells at 100 uM incubated for 2 hrs by HPLC method; type: ADME, cell-based; conditions: Caco-2; method in brief: as §2
[6] = Efflux ratio of permeability from basolateral to apical side over apical to basolateral side in human Caco2 cells incubated for 2 hrs by HPLC method; type: ADME, cell-based; conditions: Caco-2; method in brief: as §2
Plasma [7] = assay: Half life in CD-1 mouse plasma assessed as N-(N-(((2R,3R,4R,5R)-5-(6-amino-9H-purin-9-yl)-4-fluoro-3-hydroxytetrahydrofuran-2-yl)methyl)sulfamoyl)-2-hydroxybenzamide by HPLC method; type: ADME, cell-free
Method in brief: (§4)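 Pooled female plasma (CD-1 mouse, Sprague-Dawley rat, human) preincubated 5 min at 37 °C, then spiked from a 10 mM DMSO stock; triplicate. Samples at 0–360 min quenched with equal volume 10% TCA, centrifuged, supernatant run on HPLC. Half-life or percentage remaining at 6 h derived.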

[8] = Permeability from basolateral to apical side in human Caco2 cells assessed as prodrug remaining in apical side for 2 hrs by HPLC method; type: ADME, cell-based; conditions: caco-2, 2 h; method in brief: as §1
[9] = Permeability from basolateral to apical side in human Caco2 cells assessed as prodrug remaining in basolateral side for 2 hrs by HPLC method; type: ADME, cell-based; conditions: caco-2, 2 h; method in brief: as §1
Plasma [10] = assay: Stability in Sprague-Dawley rat plasma assessed as residual compound after 6 hrs by HPLC method; type: ADME, cell-free; method in brief: as §4
[11] = Aqueous stability in pH 1.2 simulated gastric fluid assessed as prodrug remaining at 100 uM after 2 hrs by HPLC method; type: physicochemical; conditions: simulated gi fluid, pH 1.2, 2 h; method in brief: as §3
[12] = Permeability from apical to basolateral side in human Caco2 cells assessed as prodrug remaining in basolateral side for 2 hrs by HPLC method; type: ADME, cell-based; conditions: caco-2, 2 h; method in brief: as §1
Plasma [13] = assay: Stability in human plasma assessed as residual compound after 6 hrs by HPLC method; type: ADME, cell-free; method in brief: as §4
Plasma [14] = assay: Half life in Sprague-Dawley rat plasma assessed as N-(N-(((2R,3R,4R,5R)-5-(6-amino-9H-purin-9-yl)-4-fluoro-3-hydroxytetrahydrofuran-2-yl)methyl)sulfamoyl)-2-hydroxybenzamide by HPLC method; type: ADME, cell-free; method in brief: as §4
[15] = Aqueous stability in pH 7.4 HEPES buffer assessed as compound remaining after 2 hrs by HPLC method; type: physicochemical; conditions: pH 7.4, 2 h; method in brief: as §3
[16] = Drug level in pH 7.4 HEPES buffer treated with 100 uM 9-[3-O-(Acetyl)-2,5-dideoxy-2-fluoro-5-{N-(N-2-hydroxybenzoyl)sulfamoyl}amino-b-D-ribofuranosyl]adenine triethylammonium salt for 2 hrs by HPLC analysis; type: physicochemical; conditions: pH 7.4, 2 h; method in brief: as §3
[17] = Aqueous stability in pH 1.2 simulated gastric fluid assessed as compound remaining after 2 hrs by HPLC method; type: physicochemical; conditions: simulated gi fluid, pH 1.2, 2 h; method in brief: as §3
Plasma [18] = assay: Stability in CD-1 mouse plasma assessed as residual compound after 6 hrs by HPLC method; type: ADME, cell-free; method in brief: as §4

Row | SMILES | permeability [1] | Papp B→A at 2 h, 100 µM [2] | Stability [3] | Retention_time [4] | Papp A→B at 2 h, 100 µM [5] | efflux ratio at 2 h [6] | t1/2 (Plasma [7]) | permeability [8] | permeability [9] | Stability (Plasma [10]) | Stability [11] | permeability [12] | Stability (Plasma [13]) | t1/2 (Plasma [14]) | Stability [15] | Drug metabolism [16] | Stability [17] | Stability (Plasma [18])
1 | CC(C)C(=O)O[C@H]1[C@@H](F)[C@H](n2cnc3c(N)ncnc32)O[C@@H]1CNS(=O)(=O)NC(=O)c1ccccc1O.CCN(CC)CC | 88% | 3.4 ×10⁻⁶ cm/s | 100% | 10.7 min | 0.4 ×10⁻⁶ cm/s | 8.5 | 3.7 h | 53% | 95% | 72% | 98% | 73% |  |  |  |  |  | 
2 | CCCCC(=O)O[C@H]1[C@@H](F)[C@H](n2cnc3c(N)ncnc32)O[C@@H]1CNS(=O)(=O)NC(=O)c1ccccc1O.CCN(CC)CC |  |  | 100% | 11.9 min |  |  | 1.6 h |  |  | 53% | 98% |  | 66% |  |  |  |  | 
3 | CC(=O)O[C@H]1[C@@H](F)[C@H](n2cnc3c(N)ncnc32)O[C@@H]1CNS(=O)(=O)NC(=O)c1ccccc1O.CCN(CC)CC | 93% | 1.6 ×10⁻⁶ cm/s | 92% | 9.5 min | 1.1 ×10⁻⁶ cm/s | 1.5 | 4.6 h | 88% | 86% |  | 97% | 81% | 61% | 5.7 h |  |  |  | 
4 | CCCCCCCC(=O)O[C@H]1[C@@H](F)[C@H](n2cnc3c(N)ncnc32)O[C@@H]1CNS(=O)(=O)NC(=O)c1ccccc1O.CCN(CC)CC | 29% | 6.9 ×10⁻⁶ cm/s | 98% | 13.7 min | 3.9 ×10⁻⁶ cm/s | 1.8 | 0.7 h | 1% | 90% | 86% | 93% | 3% |  |  |  |  |  | 
5 | CCC(=O)O[C@H]1[C@@H](F)[C@H](n2cnc3c(N)ncnc32)O[C@@H]1CNS(=O)(=O)NC(=O)c1ccccc1O.CCN(CC)CC |  |  | 100% | 10 min |  |  | 3.3 h |  |  | 58% | 97% |  | 70% |  |  |  |  | 
6 | Nc1ncnc2c1ncn2[C@@H]1O[C@H](CNS(=O)(=O)NC(=O)c2ccccc2O)[C@@H](O)[C@H]1F |  |  |  | 8.9 min |  |  |  |  |  |  |  |  |  |  | 100% | metabolite_detected | 100% | 
7 | CCC(CC)C(=O)O[C@H]1[C@@H](F)[C@H](n2cnc3c(N)ncnc32)O[C@@H]1CNS(=O)(=O)NC(=O)c1ccccc1O.CCN(CC)CC | 97% | 3.8 ×10⁻⁶ cm/s | 100% |  | 0.5 ×10⁻⁶ cm/s | 7.6 |  | 78% | 99% | 93% | 100% | 90% | 94% |  |  |  |  | 83%
8 | Nc1ncnc2c1ncn2[C@@H]1O[C@H](COS(=O)(=O)NC(=O)c2ccccc2O)[C@@H](O)[C@H]1O |  |  |  | 7.8 min |  |  |  |  |  |  |  |  |  |  |  |  |  | 
9 | CCCC(=O)O[C@H]1[C@@H](F)[C@H](n2cnc3c(N)ncnc32)O[C@@H]1CNS(=O)(=O)NC(=O)c1ccccc1O.CCN(CC)CC | 74% | 3.5 ×10⁻⁶ cm/s | 100% | 10.4 min | 0.5 ×10⁻⁶ cm/s | 7 | 2.2 h | 15% | 93% | 61% | 97% | 63% | 64% |  |  |  |  | 
10 | CCCCCCCCCCCC(=O)O[C@H]1[C@@H](F)[C@H](n2cnc3c(N)ncnc32)O[C@@H]1CNS(=O)(=O)NC(=O)c1ccccc1O.CCN(CC)CC |  |  | 100% | 9.9 min |  |  | 1.6 h |  |  | 95% | 76% |  | 98% |  |  |  |  | 
